# Experimental data reported in ChEMBL document CHEMBL1795289, “5-alk(en)ylresorcinols as the major active components in wheat bran inhibit human colon cancer cell growth” (Bioorg Med Chem, 2011).
# Legend:
# Type in all cases: functional, cell-based
# HCT-116 = assay: Growth inhibition of human HCT116 cells after 48 hrs by MTT assay; settings: HCT-116, 48 h
# Procedure, shortened: (§1)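 Cells seeded at 5000/well and left 24 h at 37 °C to attach. Samples in DMSO diluted into McCoy's 5A with 10% FBS, penicillin/streptomycin, amphotericin B and glutamine at 5, 10, 25, 37 and 50 µg/mL, 48 h, 37 °C. MTT 2.41 mmol/L for 3 h, formazan dissolved in DMSO, absorbance 595 nm. Reported as % cell growth, n = 8; IC50 by curve fitting.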
# HT-29 = assay: Growth inhibition of human HT-29 cells after 48 hrs by MTT assay; settings: HT-29, 48 h; procedure, shortened: as §1
# FM3A = assay: Growth inhibition of mouse FM3A cells
# HeLa = assay: Growth inhibition of human HeLa cells
# BT-20 = assay: Growth inhibition of human BT20 cells
SMILES,IC50 (HCT-116),IC50 (HT-29),IC50 (HeLa),IC50 (BT-20),IC50 (FM3A)
CCCC/C=C\CCCCCCCCCCCc1cc(O)cc(O)c1,20 µg/mL,35.6 µg/mL,,,
CCCC/C=C\CCCCCCCCCCCCCc1cc(O)cc(O)c1,17.6 µg/mL,,,,
CCCCCC/C=C\CCCCCCCCCCCc1cc(O)cc(O)c1,11.6 µg/mL,30.4 µg/mL,,,
CCCCC/C=C\C/C=C\CCCCCCCCCc1cc(O)cc(O)c1,27.1 µg/mL,48.3 µg/mL,,,
CC/C=C\C/C=C\C/C=C\CCCCCCCCCc1cc(O)cc(O)c1,20 µg/mL,39.5 µg/mL,,,
CCCC/C=C\CCCCCCCCCCCCCCCc1cc(O)cc(O)c1,22.3 µg/mL,46.9 µg/mL,,,
CCCCCCCCCCCCCCCCCCCCCCCCCc1cc(O)cc(O)c1,> 50 µg/mL,> 50 µg/mL,,,
CCCCCCCCCCCCCCCc1cc(O)cc(O)c1 [CARDOL],,,4.02 µg/mL,6.25 µg/mL,2800 nM

# The next lines start with results.
IC50 (HCT-116),IC50 (HT-29),IC50 (HeLa),IC50 (BT-20),SMILES,IC50 (FM3A)
36.2 µg/mL,> 50 µg/mL,,,CCCCCCCCCCCCCCCCCCCc1cc(O)cc(O)c1,
> 50 µg/mL,> 50 µg/mL,,,CCCCCCCCCCCCCCCCCCCCCc1cc(O)cc(O)c1,
16.6 µg/mL,,,,CCCCCCCCCCCCCCCCCCCC(=O)Cc1cc(O)cc(O)c1,
> 50 µg/mL,> 50 µg/mL,,,CCCCCCCCCCCCCCCCCCCCCCCc1cc(O)cc(O)c1,
> 50 µg/mL,,,,CCCCCCCCCCCCCCCCCCCCCC(=O)Cc1cc(O)cc(O)c1,
18.9 µg/mL,31.1 µg/mL,,,CCCCCCCCCCCCCCCCCc1cc(O)cc(O)c1,
